Measurements reported in PMC3051377 (British Journal of Pharmacology, 2011).

Key:
Gi/o G-proteins [1] = experiment: Kinetics of 500 nM [3H]GDP binding to Gi/o G-proteins; design: species or system Chinese hamster
[2] = biological target: T1, M2 receptor-G-protein complex (Homo sapiens, UniProt P08172); type: binding; details: 10 µM [3H]GDP, GDP-less membranes, n=3
T1 sequence (P08172 1-466): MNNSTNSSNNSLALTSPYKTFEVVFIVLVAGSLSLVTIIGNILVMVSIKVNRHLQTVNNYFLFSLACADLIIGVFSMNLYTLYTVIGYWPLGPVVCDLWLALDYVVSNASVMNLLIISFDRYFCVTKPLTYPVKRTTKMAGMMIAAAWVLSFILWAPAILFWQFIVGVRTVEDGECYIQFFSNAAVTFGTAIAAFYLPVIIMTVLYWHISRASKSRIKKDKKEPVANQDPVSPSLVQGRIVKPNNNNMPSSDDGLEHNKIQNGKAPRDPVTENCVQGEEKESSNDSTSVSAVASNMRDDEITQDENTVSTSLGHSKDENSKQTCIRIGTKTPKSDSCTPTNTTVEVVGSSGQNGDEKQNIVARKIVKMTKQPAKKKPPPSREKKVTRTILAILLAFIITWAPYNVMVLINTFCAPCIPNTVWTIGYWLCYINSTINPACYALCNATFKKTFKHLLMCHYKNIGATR

[3] = biological target: T1, M2 receptor-G-protein complex; type: binding; details: Eqn 8, GDP-less membranes, 1 nM [3H]NMS
Gq/11 G-proteins [4] = biological target: T2, Gq/11 G-proteins (Homo sapiens, UniProt P08172); type: binding, Chinese hamster; details: Gq/11; cooperativity between agonist and [3H]GDP binding
T2 sequence (P08172 1-466): T1 sequence (P08172 1-466)

[5] = biological target: T3, human M2 muscarinic receptor (Homo sapiens, UniProt P08172); experiment: Agonist-stimulated [35S]GTPγS binding to membranes from M2 CHO cells; type: biochemical
T3 sequence (P08172 1-466): T1 sequence (P08172 1-466)

[6] = tested on: wild-type (non-transfected) CHO cells; experiment: [35S]GTPγS binding at wild-type; type: biochemical, Chinese hamster
Method in brief: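 Membranes were incubated 60 min with 50 µM GDP and agonist. They were then incubated with 500 pM [³⁵S]GTPγS for 20 min at 30°C in 100 mM NaCl, 20 mM Na-HEPES, 10 mM MgCl₂ (pH 7.4) with 1 mM DTT, about 10 µg protein per sample. Non-specific binding was taken with 1 µM GTPγS. Read-out was filtration and scintillation counting.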

Gs/olf G-proteins [7] = experiment: Kinetics of 500 nM [3H]GDP binding to Gs/olf G-proteins; design: species or system Chinese hamster
[8] = tested on: G-proteins in GDP-less membranes of CHO-M2 cells; experiment: Kinetics of [3H]GDP binding to GDP-less membranes; design: species or system Chinese hamster; details: 10 µM carbachol
Method in brief: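 GDP-less CHO-M2 membranes, 30°C. Association of 500 nM [³H]GDP was measured after 20 min pre-incubation with buffer, 10 or 100 µM agonist, or 0.1 µM antagonist. For dissociation, membranes were prelabelled with 500 nM [³H]GDP for 180 min, then chased with 50 µM GDP alone or with ligand. Slow and fast rate constants came from biphasic fits.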

[9] = tested on: G-proteins in GDP-less membranes of CHO-M2 cells; experiment: Kinetics of [35S]GTPγS binding to GDP-less membranes; design: species or system Chinese hamster; details: for Beq of [35S]GTPγS: GDP-less membranes
Method in brief: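 GDP-less CHO-M2 membranes, 30°C. Association of 1 nM [³⁵S]GTPγS was measured after 20 min pre-incubation with buffer or 100 µM agonist, ±50 µM GDP. For dissociation, membranes were preloaded 90 min with 1 nM [³⁵S]GTPγS ±50 µM GDP, then chased with 1 µM GTPγS alone or with agonist. Filtration on glass-fibre filters, scintillation counting. Three experiments in quadruplicate; exponential association/dissociation fits.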

Gi/o G-proteins [10] = biological target: T4, Gi/o G-proteins (Homo sapiens, UniProt P08172); experiment: biochemical; type: binding, Chinese hamster; details: Gi/o; cooperativity between agonist and [3H]GDP binding
T4 sequence (P08172 1-466): T1 sequence (P08172 1-466)

Gq/11 G-proteins [11] = biological target: T2, Gq/11 G-proteins; experiment: [35S]GTPγS binding to Gq/11 G-proteins; type: biochemical, Chinese hamster; details: Gq/11
Gi/o G-proteins [12] = biological target: T4, Gi/o G-proteins; experiment: biochemical; type: biochemical, Chinese hamster; details: Gi/o
Gs/olf G-proteins [13] = biological target: T5, Gs/olf G-proteins (Homo sapiens, UniProt P08172); experiment: biochemical; type: biochemical, Chinese hamster; details: Gs/olf
T5 sequence (P08172 1-466): T1 sequence (P08172 1-466)

Gs/olf G-proteins [14] = biological target: T5, Gs/olf G-proteins; experiment: biochemical; type: binding, Chinese hamster; details: Gs/olf; cooperativity between agonist and [3H]GDP binding
[15] = 100 µM carbachol, presence of 50 µM GDP

SMILES: C[N+](C)(C)CCOC(N)=O [Carbachol]
- Beq1 of [3H]GDP (Gi/o G-proteins [1]; 10 µM carbachol): 1.7 ± 0.2 fmol·µg^−1 protein
- decrease of [3H]GDP equilibrium binding (Gi/o G-proteins [1]; 10 µM carbachol): 1.8 fold
- f2 of [3H]GDP dissociation (Gi/o G-proteins [1]; 10 µM carbachol): 38 ± 4%
- Beq1 of [3H]GDP (Gi/o G-proteins [1]; 100 µM carbachol): 0.35 ± 0.03 fmol·µg^−1 protein
- decrease of [3H]GDP equilibrium binding (Gi/o G-proteins [1]; 100 µM carbachol): ninefold
- f2 of [3H]GDP dissociation (Gi/o G-proteins [1]; 100 µM carbachol): 36 ± 5%
- slowing of association of [3H]GDP in comparison to fast sites (Gi/o G-proteins [1]; 100 µM carbachol): 12 fold
- factor of cooperativity α between binding of [3H]GDP and agonist (pα) [2]: −2.3 ± 0.2
- reduction of agonist affinity by GDP (factor of cooperativity β) [3]: 200 fold
- pα (Gq/11 G-proteins [4]): −0.85 ± 0.09
- maximal increase of [35S]GTPγS binding (Emax) [5]: threefold
- nH ([5]; Hill coefficient, Eqn 2): 0.81 ± 0.05
- effect on [35S]GTPγS binding [6]: no effect
- Beq of [3H]GDP (Gs/olf G-proteins [7]; 10 µM carbachol): 0.43 ± 0.02 fmol·µg^−1 protein
- decrease of [3H]GDP equilibrium binding (Gs/olf G-proteins [7]; 10 µM carbachol): 1.9 fold
- Beq of [3H]GDP (Gs/olf G-proteins [7]; 100 µM carbachol): 0.10 ± 0.01 fmol·µg^−1 protein
- decrease of [3H]GDP equilibrium binding (Gs/olf G-proteins [7]; 100 µM carbachol): 8.1 fold
- effect on [3H]GDP binding association rate (Gs/olf G-proteins [7]; 10 and 100 µM carbachol): no effect
- slowing of [3H]GDP association, faster fraction [8]: twofold
- effect on kinetics of [35S]GTPγS binding ([9]; 100 µM carbachol, absence of GDP): did not change
- effect on rate of dissociation of [35S]GTPγS [9, 15]: no effect
- increase of equilibrium binding of [35S]GTPγS [9, 15]: fourfold
- Beq of [35S]GTPγS ([9]; 50 µM GDP +100 µM carbachol): 4.85 ± 0.19 ^*a fmol·µg^−1protein
- Beq of [35S]GTPγS ([9]; no GDP, +100 µM carbachol): 5.70 ± 0.25 fmol·µg^−1protein
- pα (Gi/o G-proteins [10]): −2.3 ± 0.2
- EMAX (Gq/11 G-proteins [11]): 1.61 ± 0.02 fold increase over basal binding
- EMAX (Gi/o G-proteins [12]): 2.89 ± 0.06 fold increase over basal binding
- EMAX (Gs/olf G-proteins [13]): 1.82 ± 0.05 fold increase over basal binding
- pα (Gs/olf G-proteins [14]): −1.2 ± 0.1
